# MrgX1 PAM – positive allosteric modulators of MrgX1, primary screen, HEK293 cells, Fluo-4 calcium flux. FDSS; active compounds read high. B-score at 10 µM. 310,000 compounds, 0.63% hits. Mas-related G-protein coupled receptor member X1 (Homo sapiens), Q96LB2. AID 588675, 2011;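 active means plate-corrected calcium response at least 3 library SD above typical, normal starting fluorescence, not activating the receptor alone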;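 further: compound read alongside a low EC10 to EC30 dose of BAM8-22 agonist; peak minus trough fluorescence over baseline measured at the second addition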
# Target sequence (Q96LB2 whole entry, looked up): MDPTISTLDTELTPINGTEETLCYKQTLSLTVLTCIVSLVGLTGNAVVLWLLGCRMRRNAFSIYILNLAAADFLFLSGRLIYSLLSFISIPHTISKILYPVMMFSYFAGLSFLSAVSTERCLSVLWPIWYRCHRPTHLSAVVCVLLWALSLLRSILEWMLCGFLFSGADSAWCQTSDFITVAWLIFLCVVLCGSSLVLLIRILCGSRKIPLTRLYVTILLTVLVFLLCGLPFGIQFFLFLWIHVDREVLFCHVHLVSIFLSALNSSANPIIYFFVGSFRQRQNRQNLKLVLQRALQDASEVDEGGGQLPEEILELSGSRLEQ
# MrgX1 ag – agonists of human MrgX1 receptor, primary screen, HEK293 cells, Fluo-4 calcium flux. AID 588627, 2011. 310,000 compounds, 0.44% hits. Fluo-4 calcium fluorescence, agonist mode; active compounds read high. B-score at 10 µM. Mas-related G-protein coupled receptor member X1 (Homo sapiens), Q96LB2;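 active means calcium response B-score plate-corrected fluorescence ratio at least 3 library SD, with starting fluorescence B-score inside 5 SD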
#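 Test system: HEK293 cells stably expressing human MrgX1 receptor; Input: fifteen thousand cells per well; Dosing: compound delivered in addition one of three; Schedule: overnight seeding, then 1 h dark dye loading; Technique: Fluo-4 NW calcium fluorescence; Measure: B-scored fluorescence response ratio; Controls: positive and negative controls per plate.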
# MrgX1 antagonist – antagonists of human MrgX1 receptor, primary screen, HEK293 cells, Fluo-4 calcium flux | Mas-related G-protein coupled receptor member X1 (Homo sapiens), Q96LB2 | BAM8-22 antagonism; active compounds read low | B-score at 10 µM | 310,000 compounds, 1.3% hits;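 active means calcium-response B-score plate-corrected more than 3 library SD below zero, starting fluorescence within 5 deviations, no agonist response on first addition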;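 further: peak minus trough fluorescence over baseline after final BAM8-22 challenge near maximal dose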
# RGS4 pot – RGS4 potentiators or activators, primary screen, cell-based, HEK293 M3R inducible RGS4, calcium flux; carbachol calcium flux Fluo4; active compounds read low; B-score at 10 µM; 310,000 compounds, 0.92% hits;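 active means B-score of the integrated calcium signal more than 4 SD below the library mean, with starting fluorescence not abnormally high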;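 further: negative B-score means reduced calcium response which marks RGS4 activation or potentiation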
#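 Test system: HEK293 cells with stable M3R and inducible RGS4; also added: carbachol at ECmax as muscarinic agonist stimulus; schedule: dye loading 30 min 37 °C, buffer rest 30 min RT; technique: kinetic calcium fluorescence imaging with Fluo4-AM dye, 2 µM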
# RGS4 block – RGS4 inhibitors, primary screen, cell-based, HEK293 M3R inducible RGS4, calcium flux. 310,000 compounds, 0.45% hits. B-score at 10 µM. Fluo-4 calcium flux; active compounds read high; triggered by carbachol at its EC20. Regulator of G-protein signaling 4 (Homo sapiens), P49798. AID 463165, 2010;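 active means B-score, a plate-corrected calcium signal, over three deviations above library mean, with baseline fluorescence within five deviations of library mean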;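 further: RGS4 expression induced by doxycycline in cells with stable M3 receptor; B-score is computed from the integrated fluorescence ratio over baseline after carbachol; higher B-score means a larger calcium signal and so more RGS4 inhibition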
# Target sequence (P49798 whole entry, looked up): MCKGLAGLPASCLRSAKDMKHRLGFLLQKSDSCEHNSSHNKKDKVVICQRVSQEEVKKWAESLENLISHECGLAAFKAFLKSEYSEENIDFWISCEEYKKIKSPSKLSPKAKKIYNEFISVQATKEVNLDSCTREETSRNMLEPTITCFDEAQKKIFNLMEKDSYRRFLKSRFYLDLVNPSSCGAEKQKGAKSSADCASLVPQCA
# MrgX1 ag reconf – MrgX1 receptor agonists, duplicate retest, confirmation, HEK293 cells, Fluo-4 calcium flux. shares compounds with MrgX1 ag. Fluo-4 calcium fluorescence, FDSS. activation, % at 10 µM. AID 602412, 2012. 600 compounds, 78% hits;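 active means calcium signal rise, corrected for plate position, at least 3 library SD high, with starting brightness within 5 such deviations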
# MrgX1 PAM conf – MrgX1 positive allosteric modulators, duplicate retest, confirmation, HEK293 cells, Fluo-4 calcium flux. shares compounds with MrgX1 PAM. Fluo-4 calcium fluorescence, FDSS. activation (ratio percentage), % at 10 µM. 1,200 compounds, 13% hits. AID 602413, 2012;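 active means ratio at least 3 SD above the weak peptide control, stable starting fluorescence, no direct agonism earlier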;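 further: compound followed by low BAM8-22 agonist challenge near EC20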
# HEK293 Ca flux – nonspecific calcium signal in parental HEK293, confirmation, counter-screen for MrgX1 antagonist project, parental HEK293 cells, Fluo-4 calcium flux; fluorescence ratio F(max-min)/F0 at 10 µM; 4,000 compounds, 2% hits; Fluo-4 calcium fluorescence, FDSS; shares compounds with MrgX1 antagonist;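 active means duplicate-averaged calcium fluorescence ratio at least three times the standard deviation of buffer wells, a nonspecific response in parental cells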
# HEK293 Ca counter – calcium response in parental HEK293 cells, primary screen, counter-screen for MrgX1 allosteric activator project, cell-based, Fluo-4 calcium flux, duplicate; Fluo-4 fluorescence ratio; active compounds read high; shares compounds with MrgX1 antagonist; 4,000 compounds, 0.4% hits; AID 624114, 2012; fluorescence ratio F(max-min)/F0 at 10 µM;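 active means calcium fluorescence ratio, averaged over duplicates, at least 3 SD of the buffer-well ratio, meaning a nonspecific response in receptor-free cells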;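 further: untransfected parental HEK293 lacking MrgX1 used as counterscreen for MrgX1 allosteric activators; fluorescence change taken during the second addition on a kinetic imager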
# HEK293 Ca cntr2 – calcium response in parental HEK293 cells, primary screen, counter-screen for MrgX1 agonist project, cell-based, Fluo-4 calcium flux, duplicate, agonist mode. shares compounds with MrgX1 antagonist. Fluo-4 calcium fluorescence (FDSS); active compounds read high. fluorescence ratio F(max-min)/F0 at 10 µM. AID 624115, 2012. 4,000 compounds, 8.7% hits;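 active means calcium fluorescence ratio at least three times the spread of buffer wells, meaning a non-specific response in parental cells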
# * = called active by the depositor; i = inactive; . = no result shown. Compounds with a hit are over-represented: about 3.5% of the library has one in this group of screens.
SMILES,MrgX1 PAM,MrgX1 ag,MrgX1 antagonist,RGS4 pot,RGS4 block,MrgX1 ag reconf,HEK293 Ca flux,HEK293 Ca counter,HEK293 Ca cntr2,others
O=C(CN1C(=O)/C(=C\c2ccccc2Cl)Oc2ccccc21)NCc1cccnc1,i,i,i,i,i,.,.,.,.,
O=C(OCc1cccc(F)c1)c1cc2ccccc2cc1O,i,i,i,i,i,.,.,.,.,
CCOC(=O)NC(=O)c1cn(Nc2ccccc2)c(=O)[nH]c1=O,i,i,i,i,i,.,.,.,.,
C=CCN1C(=O)/C(=C/c2ccsc2)SC1=S,i,i,i,i,i,.,.,.,.,
COc1ccccc1NC(=O)c1cc2ccccc2nc1C,i,i,i,i,i,.,.,.,.,
NC(=O)N1c2ccccc2CC(=O)c2ccccc21,i,46.9*,i,i,i,250.5%*,i,i,52.3*,
CN1CCc2c(sc3c2C(=O)NC(c2ccc(-c4ccc(Cl)cc4)o2)N3)C1 (stereo not drawn),i,31.2*,i,i,i,i,i,i,i,
O=C(NCCOC(=O)c1c(F)cccc1Cl)c1c(F)cccc1Cl,i,i,i,i,i,.,.,.,.,
CC(=O)N1c2ccc(S(=O)(=O)N3CCCC3C(=O)NCc3ccccc3Cl)cc2CC1C (stereo not drawn),i,i,i,i,i,.,.,.,.,
[NH-]c1ncnc2c1N=C[N+]2=CC=CCO,i,i,i,i,i,.,.,.,.,
CCOC(=O)c1cnc2c(OC)cccc2c1N1CC(C)CC(C)C1 (stereo not drawn),i,28*,i,i,i,i,i,i,i,
O=C(CCCSc1ccccc1)Nc1nc(-c2ccco2)c(-c2ccco2)s1,i,i,i,i,i,.,.,.,.,
COC(=O)c1cccc(-c2ccc(C(c3c(C)[nH][nH]c3=O)c3c(C)[nH][nH]c3=O)o2)c1,i,43.2*,i,i,i,191.9%*,i,i,45.6*,
Cc1ccc(-c2ccc(CCC(=O)O)n2-c2cccc(O)c2)cc1,i,27.6*,i,i,i,135.4%*,i,i,i,
CCN1CCc2c(sc(NC(=O)c3ccc4ccccc4c3)c2C(N)=O)C1,i,44.4*,i,i,i,i,i,i,i,
Cc1ccc(-n2c(=O)[nH]c3c(oc4ccccc43)c2=O)cc1,i,77.9*,i,i,i,396.2%*,i,i,118*,
CSCc1cc(N2CCOCC2)nc(-c2ccccc2)n1,i,i,i,i,i,.,.,.,.,
Cc1ccc(SCc2[nH]nc3c2C(c2ccco2)C(C#N)=C(N)O3)cc1 (stereo not drawn),i,40*,i,i,i,160.5%*,i,i,i,
COc1ccc(O)c(C(=O)c2coc(=N)c(C(=O)Nc3ccc(SC(F)F)cc3)c2)c1,i,i,i,i,i,.,.,.,.,
C/C(=N\NC(=O)COc1cc(C)cc(C)c1)c1cccc(NC(=O)C2CCC2)c1,i,i,i,i,i,.,.,.,.,
O=C(NC1CCN(S(=O)(=O)c2ccc(F)cc2)CC1)c1cccc(F)c1,i,i,i,i,i,.,.,.,.,
Cc1ccc(-c2n[nH]c(Cc3ccccc3)n2)cc1,i,28.5*,i,i,i,96.8%*,i,i,i,
COc1ccc(N(CC(=O)Nc2cccnc2)S(=O)(=O)c2ccccc2)cc1Cl,16.4*,i,i,i,i,.,i,i,i,MrgX1 PAM conf=i
COC(=O)c1c(NC(=O)CN2C(=O)NC3(CCC(C(C)(C)C)CC3)C2=O)sc2c1CCCCC2 (stereo not drawn),i,i,i,i,i,.,.,.,.,
Cn1c(-c2ccccc2)c(CCO)c2ccccc21,i,43.2*,i,i,i,183.8%*,i,i,i,
SMILES,MrgX1 PAM,MrgX1 ag,MrgX1 antagonist,RGS4 pot,RGS4 block,MrgX1 ag reconf,HEK293 Ca flux,HEK293 Ca counter,HEK293 Ca cntr2,others
CCOC(=O)N1CCN(C(=O)c2ccc3c(=O)n(Cc4ccc(Cl)cc4)c(=S)[nH]c3c2)CC1,i,i,i,i,i,.,.,.,.,
Cc1ccc(-c2cc3ccccc3nc2N)cc1,i,43.5*,i,i,i,219.6%*,i,i,i,
COc1cc(-c2nnc(CSc3nnc(Nc4ccc(C(C)C)cc4)s3)o2)cc(OC)c1OC,i,i,i,i,i,.,.,.,.,
Cc1ccc(OCC(=O)NNC(=S)NC(=O)C(C)(C)C)c(Br)c1,i,65.6*,i,i,i,507.6%*,i,i,97.3*,
CN(C)S(=O)(=O)N1CCC(Oc2cccc(C(=O)NC3CCCCC3)c2)CC1,i,i,i,i,i,.,.,.,.,
CCOC(=O)c1csc(NC(=O)c2ccc3c(c2)OCCO3)n1,i,i,i,i,i,.,.,.,.,
COC(=O)c1sccc1NC(=O)c1ccc(C(C)C)cc1,i,i,i,i,i,.,.,.,.,
COCCn1c(=O)[nH]c(=O)c2c1nc(-c1ccc(-c3ccc(Cl)cc3[N+](=O)[O-])o1)n2Cc1ccccc1,i,i,i,i,i,.,.,.,.,
O=C(NCC(=O)N1CCc2ccccc2C1)c1ccccc1Cl,i,i,i,i,i,.,.,.,.,
